Several values for one entry are separate records, joined by “and”; a condition that tells them apart may be missing. Identical values can stand only once. Activity calls are given as the source filed them. The calls are words filed in the database; no cut-off is given here.
Tests used:
CHO [1] = assay: Inhibitory activity against N-acetyl-L-aspartyl-L-glutamate (NAAG) peptidase of rat stably expressed in CHO cells at 100 uM; format: cell-based
[2] = molecular target: Metabotropic glutamate receptor 3 (Homo sapiens, UniProt Q14832); assay: Agonist potency against cloned Metabotropic glutamate receptor 3; format: functional
Procedure, shortened: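 mGluR3 activity was measured on a chimeric mGluR3/1a receptor, which carries mGluR3 pharmacology but couples to phospholipase C. Agonist response was read as accumulation of inositol phosphates.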

CHO [3] = assay: Inhibitory activity against N-acetyl-L-aspartyl-L-glutamate (NAAG) peptidase of rat stably expressed in CHO cells at 100 uM; NA=no activity; format: cell-based

Metabotropic glutamate receptor 3, sequence (Q14832 whole entry): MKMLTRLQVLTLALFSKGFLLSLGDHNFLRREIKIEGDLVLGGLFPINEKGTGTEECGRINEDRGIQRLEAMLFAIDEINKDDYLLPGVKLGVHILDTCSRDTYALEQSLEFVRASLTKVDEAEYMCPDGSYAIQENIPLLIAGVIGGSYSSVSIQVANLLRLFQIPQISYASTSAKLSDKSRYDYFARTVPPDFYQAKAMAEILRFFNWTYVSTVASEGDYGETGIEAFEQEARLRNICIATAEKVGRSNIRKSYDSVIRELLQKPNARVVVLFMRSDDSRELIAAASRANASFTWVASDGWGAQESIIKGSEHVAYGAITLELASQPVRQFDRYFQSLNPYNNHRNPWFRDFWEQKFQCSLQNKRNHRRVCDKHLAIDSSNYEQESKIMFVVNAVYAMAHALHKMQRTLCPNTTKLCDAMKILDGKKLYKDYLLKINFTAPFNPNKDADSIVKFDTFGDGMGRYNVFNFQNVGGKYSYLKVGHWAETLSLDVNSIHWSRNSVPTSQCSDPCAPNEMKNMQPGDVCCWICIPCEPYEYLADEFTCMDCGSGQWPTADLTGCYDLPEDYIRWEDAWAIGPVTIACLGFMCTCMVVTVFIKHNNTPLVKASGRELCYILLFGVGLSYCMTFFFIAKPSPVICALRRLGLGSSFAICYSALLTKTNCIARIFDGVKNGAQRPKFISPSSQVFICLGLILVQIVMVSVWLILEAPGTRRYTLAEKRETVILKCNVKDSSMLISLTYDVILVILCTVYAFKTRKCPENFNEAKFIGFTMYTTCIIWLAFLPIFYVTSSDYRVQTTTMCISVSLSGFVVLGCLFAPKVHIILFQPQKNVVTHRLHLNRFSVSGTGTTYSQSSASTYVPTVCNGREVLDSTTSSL

## O=C(O)CCC(=O)CC(CCC(=O)O)C(=O)O (stereo unspecified)
CHO [1]
  inhibition: 35%

## O=C(O)CCC(CP(=O)(O)CC(CCC(=O)O)C(=O)O)C(=O)O (stereo unspecified)
[2]
  EC50: 39 µM and 45 µM and 51 µM
CHO [1]
  inhibition: 21.7% and 6.9% and 22.3%

## O=C(O)CC[C@H](CP(=O)(O)C[C@H](CCC(=O)O)C(=O)O)C(=O)O
[2]
  EC50: 33 µM

## O=C(O)CCC(CC(=O)CC(CCC(=O)O)C(=O)O)C(=O)O (stereo unspecified)
[2]
  EC50: > 300 µM
CHO [3]
  inhibition: inactive

From ChEMBL document CHEMBL1133715, “Dual function glutamate-related ligands: discovery of a novel, potent inhibitor of glutamate carboxypeptidase II possessing mGluR3 agonist activity” (J Med Chem, 2000)
